Laboratory results from ChEMBL document CHEMBL4261531, “Synthesis of thioether andrographolide derivatives and their inhibitory effect against cancer cells” (Medchemcomm, 2017).

Key:
[1] = system: PC-3; assay: Growth inhibition of human PC3 cells after 48 hrs by MTT assay; assay type: functional, cell-based; conditions: PC-3, 48 h
How it was run: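 PC-3 human prostate cancer cells exposed to compounds, with viability read by MTT assay; taxol served as the positive control.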

[2] = system: MCF7; assay: Growth inhibition of human MCF7 cells after 48 hrs by MTT assay; assay type: functional, cell-based; conditions: MCF7, 48 h
[3] = system: MDA-MB-231; assay: Growth inhibition of human MDA-MB-231 cells after 48 hrs by MTT assay; assay type: functional, cell-based; conditions: MDA-MB-231, 48 h
[4] = system: A549; assay: Growth inhibition of human A549 cells after 48 hrs by MTT assay; assay type: functional, cell-based; conditions: A549, 48 h
[5] = system: Vero; assay: Cytotoxicity against African green monkey Vero cells at 100 uM after 48 hrs by MTT assay; assay type: cell-based; conditions: chlorocebus sabaeus

| Compound | IC50 [1] [µM] | also measured |
| --- | --- | --- |
| C=C1CC[C@@H]2[C@]3(C)COC(C)(C)O[C@@H]3CC[C@@]2(C)[C@@H]1C/C=C1/C(=O)OC[C@H]1OC(=O)CCCSc1cccs1 | 9 | IC50 [2]: 0.7 µM; IC50 [3]: 10 µM; IC50 [4]: 25 µM; Activity [5]: Non-Toxic |
| C=C1CC[C@@H]2[C@](C)(CO)[C@H](O)CC[C@@]2(C)[C@@H]1CC(Sc1ccc(C)cc1)C1=CCOC1=O (some centres undefined) | 29 | – |
| C=C1CC[C@@H]2[C@]3(C)COC(C)(C)O[C@@H]3CC[C@@]2(C)[C@@H]1C/C=C1/C(=O)OC[C@H]1OC(=O)CCCSc1ccccn1 | 9 | IC50 [2]: 0.6 µM; IC50 [3]: 6 µM; IC50 [4]: 23 µM; Activity [5]: Non-Toxic |
| C=C1CC[C@@H]2[C@](C)(CO)[C@H](O)CC[C@@]2(C)[C@@H]1C/C=C1/C(=O)OC[C@H]1OC(=O)CSc1ccc(C)cc1 | 27 | – |
| C=C1CC[C@@H]2[C@]3(C)COC(C)(C)O[C@@H]3CC[C@@]2(C)[C@@H]1C[C@@H](Sc1cccs1)C1=CCOC1=O | 20 | – |
| C=C1CC[C@@H]2[C@]3(C)COC(C)(C)O[C@@H]3CC[C@@]2(C)[C@@H]1C/C=C1/C(=O)OC[C@H]1OC(=O)CCCSc1ccc(C)cc1 | 14 | – |
| C=C1CC[C@@H]2[C@]3(C)COC(C)(C)O[C@@H]3CC[C@@]2(C)[C@@H]1CC(Sc1ccccc1)C1=CCOC1=O (some centres undefined) | 12 | – |
| C=C1CC[C@@H]2[C@]3(C)COC(C)(C)O[C@@H]3CC[C@@]2(C)[C@@H]1CC(Sc1ncccn1)C1=CCOC1=O (some centres undefined) | 7 | IC50 [2]: 7 µM; IC50 [3]: 9 µM; IC50 [4]: 20 µM; Activity [5]: Non-Toxic |
| C=C1CC[C@@H]2[C@](C)(CO)[C@H](O)CC[C@@]2(C)[C@@H]1CC(Sc1ccc([N+](=O)[O-])cc1)C1=CCOC1=O (some centres undefined) | 17 | – |
| C=C1CC[C@@H]2[C@]3(C)COC(C)(C)O[C@@H]3CC[C@@]2(C)[C@@H]1C/C=C1/C(=O)OC[C@H]1OC(=O)CCCSc1ccc(F)cc1 | 13 | – |
| C=C1CC[C@@H]2[C@](C)(CO)[C@H](O)CC[C@@]2(C)[C@@H]1CC(Sc1cccs1)C1=CCOC1=O (some centres undefined) | 15 | – |
| C=C1CC[C@@H]2[C@]3(C)COC(C)(C)O[C@@H]3CC[C@@]2(C)[C@@H]1C/C=C1/C(=O)OC[C@H]1OC(=O)CSc1cccs1 | 15 | – |
| C=C1CC[C@@H]2[C@](C)(CO)[C@H](O)CC[C@@]2(C)[C@@H]1CC(Sc1nccs1)C1=CCOC1=O (some centres undefined) | 14 | – |
| C=C1CC[C@@H]2[C@]3(C)COC(C)(C)O[C@@H]3CC[C@@]2(C)[C@@H]1C/C=C1/C(=O)OC[C@H]1OC(=O)CCCSc1ccc(OC)cc1 | 18 | – |
| C=C1CC[C@@H]2[C@]3(C)COC(C)(C)O[C@@H]3CC[C@@]2(C)[C@@H]1CC(Sc1ccc(F)cc1)C1=CCOC1=O (some centres undefined) | 13 | – |
| C=C1CC[C@@H]2[C@]3(C)COC(C)(C)O[C@@H]3CC[C@@]2(C)[C@@H]1CC(Sc1ccc(C)cc1)C1=CCOC1=O (some centres undefined) | 23 | – |
| C=C1CC[C@@H]2[C@](C)(CO)[C@H](O)CC[C@@]2(C)[C@@H]1CC(Sc1ncccn1)C1=CCOC1=O (some centres undefined) | 7 | IC50 [2]: 23 µM; IC50 [3]: 16 µM; IC50 [4]: 9 µM; Activity [5]: Non-Toxic |
| C=C1CC[C@@H]2[C@]3(C)COC(C)(C)O[C@@H]3CC[C@@]2(C)[C@@H]1C/C=C1/C(=O)OC[C@H]1OC(=O)CSc1ccc(C)cc1 | 11 | – |
| C=C1CC[C@@H]2[C@](C)(CO)[C@H](O)CC[C@@]2(C)[C@@H]1C/C=C1/C(=O)OC[C@H]1OC(=O)CSc1ccc(F)cc1 | 14 | – |
| C=C1CC[C@@H]2[C@]3(C)COC(C)(C)O[C@@H]3CC[C@@]2(C)[C@@H]1C[C@H](Sc1cccs1)C1=CCOC1=O | 9 | IC50 [2]: 5 µM; IC50 [3]: 8 µM; IC50 [4]: 20 µM; Activity [5]: Non-Toxic |
| C=C1CC[C@@H]2[C@]3(C)COC(C)(C)O[C@@H]3CC[C@@]2(C)[C@@H]1CC(Sc1ccc([N+](=O)[O-])cc1)C1=CCOC1=O (some centres undefined) | 12 | – |

| Compound | IC50 [1] [µM] | also measured |
| --- | --- | --- |
| C=C1CC[C@@H]2[C@](C)(CO)[C@H](O)CC[C@@]2(C)[C@@H]1CC(Sc1ccccc1)C1=CCOC1=O (some centres undefined) | 14 | – |
| C=C1CC[C@@H]2[C@]3(C)COC(C)(C)O[C@@H]3CC[C@@]2(C)[C@@H]1CC(Sc1nccs1)C1=CCOC1=O (some centres undefined) | 10 | IC50 [2]: 3 µM; IC50 [3]: 12 µM; IC50 [4]: 31 µM; Activity [5]: Non-Toxic |
| C=C1CC[C@@H]2[C@](C)(CO)[C@H](O)CC[C@@]2(C)[C@@H]1CC(Sc1ccc(OC)cc1)C1=CCOC1=O (some centres undefined) | 15 | – |
| C=C1CC[C@@H]2[C@](C)(CO)[C@H](O)CC[C@@]2(C)[C@@H]1C/C=C1/C(=O)OC[C@H]1OC(=O)CSc1ccc([N+](=O)[O-])cc1 | 17 | – |
| C=C1CC[C@@H]2[C@]3(C)COC(C)(C)O[C@@H]3CC[C@@]2(C)[C@@H]1C/C=C1/C(=O)OC[C@H]1OC(=O)CCCSc1ccc([N+](=O)[O-])cc1 | 17 | – |
| C=C1CC[C@@H]2[C@]3(C)COC(C)(C)O[C@@H]3CC[C@@]2(C)[C@@H]1CC(Sc1ccc(OC)cc1)C1=CCOC1=O (some centres undefined) | 17 | – |
| C=C1CC[C@@H]2[C@](C)(CO)[C@H](O)CC[C@@]2(C)[C@@H]1CC(Sc1ccc(F)cc1)C1=CCOC1=O (some centres undefined) | 16 | – |
| C=C1CC[C@@H]2[C@](C)(CO)[C@H](O)CC[C@@]2(C)[C@@H]1CC(Sc1ccccn1)C1=CCOC1=O (some centres undefined) | 18 | – |
| C=C1CC[C@@H]2[C@](C)(CO)[C@H](O)CC[C@@]2(C)[C@@H]1C/C=C1/C(=O)OCC1OC(=O)CSc1ccc(F)cc1 (some centres undefined) | 13 | – |
| C=C1CC[C@@H]2[C@]3(C)COC(C)(C)O[C@@H]3CC[C@@]2(C)[C@@H]1C/C=C1/C(=O)OC[C@H]1OC(=O)CSc1ccc([N+](=O)[O-])cc1 | 9 | IC50 [2]: 10 µM; IC50 [3]: 19 µM; IC50 [4]: 11 µM; Activity [5]: Non-Toxic |
| C=C1CC[C@@H]2[C@](C)(CO)[C@H](O)CC[C@@]2(C)[C@@H]1C/C=C1/C(=O)OC[C@H]1OC(=O)CSc1cccs1 | 18 | – |
| C=C1CC[C@@H]2[C@]3(C)COC(C)(C)O[C@@H]3CC[C@@]2(C)[C@@H]1CC(Sc1ccccn1)C1=CCOC1=O (some centres undefined) | 14 | – |
| C=C1CC[C@@H]2[C@](C)(CO)[C@H](O)CC[C@@]2(C)C1C/C=C1/C(=O)OC[C@H]1OC(=O)CCCSc1cccs1 (single isomer, unassigned) | 16 | – |
| C=C1CC[C@@H]2[C@](C)(CO)[C@H](O)CC[C@@]2(C)C1C/C=C1/C(=O)OC[C@H]1OC(=O)CCCSc1ccc(C)cc1 (single isomer, unassigned) | 16 | – |
| C=C1CC[C@@H]2[C@](C)(CO)[C@H](O)CC[C@@]2(C)C1C/C=C1/C(=O)OC[C@H]1OC(=O)CCCSc1ccc(F)cc1 (single isomer, unassigned) | 12 | – |
| C=C1CC[C@@H]2[C@](C)(CO)[C@H](O)CC[C@@]2(C)C1C/C=C1/C(=O)OC[C@H]1OC(=O)CCCSc1ccccn1 (single isomer, unassigned) | 14 | – |
| C=C1CC[C@@H]2[C@](C)(CO)[C@H](O)CC[C@@]2(C)C1C/C=C1/C(=O)OC[C@H]1OC(=O)CCCSc1ccc(OC)cc1 (single isomer, unassigned) | 19 | – |
| C=C1CC[C@@H]2[C@](C)(CO)[C@H](O)CC[C@@]2(C)C1C/C=C1/C(=O)OC[C@H]1OC(=O)CCCSc1ccc([N+](=O)[O-])cc1 (single isomer, unassigned) | 17 | – |
| C=C1CC[C@@H]2[C@](C)(CO)[C@H](O)CC[C@@]2(C)[C@@H]1C/C=C1/C(=O)OC[C@H]1O [ANDROGRAPHOLIDE] | 30 | – |
| CC(=O)O[C@H]1C(=O)[C@@]2(C)[C@H]([C@H](OC(=O)c3ccccc3)[C@]3(O)C[C@H](OC(=O)[C@H](O)[C@@H](NC(=O)c4ccccc4)c4ccccc4)C(C)=C1C3(C)C)[C@]1(OC(C)=O)CO[C@@H]1C[C@@H]2O [PACLITAXEL] | 7 | – |
